Published values gathered from unrelated publications.
Target: Calcium/calmodulin-dependent protein kinase type 1 (CAMK1, Homo sapiens, UniProt Q14012)

Cc1cnn2ncc(-c3ccnc(N(C)C)n3)c2c1
remaining binding (binding; 1 µM): 92%

Cn1cc(Cl)c2c(Oc3c(F)cc(Nc4cc(Cl)nc(N)n4)cc3F)ccnc21
remaining binding (cell-free assay; competition with immobilised ligand; 0.1 µM): 100%

O=C(c1ccc(Nc2ncc(Cl)c(-c3ccc(Cl)s3)n2)cc1)N1CCC(N2CCCC2)CC1
remaining binding (binding; competition with immobilised ligand; 1 µM): 54%

COc1cnc(Nc2cccc(S(N)(=O)=O)c2)nc1N1CCN(c2ccccc2)CC1
remaining binding (binding; competition with immobilised ligand; 1 µM): 100%

CCN1CCN(Cc2ccc(C(=O)Nc3ccc(C)c(Oc4ccc5c(c4)CC(=O)N5)c3)cc2C(F)(F)F)CC1
remaining binding (binding; competition with immobilised ligand; 1 µM): 100%

CN(C)c1nccc(-c2cnn3ncccc23)n1
remaining binding (binding; 1 µM): 100%

O=C1NC(c2ccccn2)Sc2ccccc21 (centres unmarked)
remaining binding (cell-free assay; competition with immobilised ligand; 1 µM): 91%

CC1CCCN1c1nccc(-c2cnn3ncccc23)n1 (centres unmarked)
remaining binding (binding; 1 µM): 98%

O=C(NCCCN1CCOCC1)c1ccc(Nc2nccc(-c3cc4ccccc4s3)n2)cc1
remaining binding (binding; competition with immobilised ligand; 1 µM): 75%

CN(C)CC#Cc1ccc(OCCCc2sc(N3CCc4cccc(C(=O)Nc5nc6ccccc6s5)c4C3)nc2C(=O)O)c(F)c1
remaining binding (cell-free assay; competition with immobilised ligand; 1 µM): 93%

Nc1ncc2c(n1)-c1c([nH]c3ccc(C#CC4CC4)cc13)CCCC2
remaining binding (binding; competition with immobilised ligand; 1 µM): 100%

C[C@@H](c1cccc(C#N)c1)n1cc(Cl)cc(C(N)=O)c1=N
remaining binding (cell-free assay; competition with immobilised ligand; 1 µM): 100%

CN(CCCC(F)(F)F)c1nccc(-c2cnn3ncccc23)n1
remaining binding (binding; 1 µM): 76%

CC(=O)N1CCC(c2ccc(C(=O)NC(=N)N)cc2C(F)(F)F)CC1
remaining binding (cell-free assay; competition with immobilised ligand; 1 µM): 100%

CN(c1nccc(-c2cnn3ncccc23)n1)C1CC1
remaining binding (binding; 1 µM): 82%

O=C(NCC1CCOCC1)c1n[nH]cc1NC(=O)c1c(F)cccc1F
remaining binding (binding; competition with immobilised ligand; 1 µM): 88%

CCCOc1ccc([C@H]2[C@H](C(=O)O)[C@@H](c3ccc4c(c3)OCO4)CN2CC(=O)Nc2c(CC)cccc2CC)cc1
remaining binding (cell-free assay; competition with immobilised ligand; 1 µM): 93%

O=C(NCCCN1CCOCC1)c1ccc(Nc2ncc(Cl)c(-c3ccc(Cl)s3)n2)cc1
remaining binding (binding; competition with immobilised ligand; 1 µM): 78%

N[C@@H]1CCN(c2nccc(-c3cnn4ncccc34)n2)C1
remaining binding (binding; 1 µM): 100%

COc1ncc2cc3ccccc3nc2c1C#N
remaining binding (cell-free assay; competition with immobilised ligand; 5 µM): 100%
